From ChEMBL document CHEMBL1146217, “Growth inhibition of Mycobacterium bovis, Mycobacterium tuberculosis and Mycobacterium avium in vitro: effect of 1-beta-D-2'-arabinofuranosyl and 1-(2'-deoxy-2'-fluoro-beta-D-2'-ribofuranosyl) pyrimidine nucleoside analogs” (J Med Chem, 2007)
Converted amounts (≈) assume the structure as drawn.

What was measured:
[1] = system: Streptococcus pneumoniae; test: Antibacterial activity Streptococcus pneumoniae ATCC 49619 after 16 to 20 hrs by broth microdilution method; type: functional
Method in brief: (§1)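 Broth microdilution MIC. Exponentially growing bacteria diluted in sterile liquid medium to a final inoculum of 1 × 10⁴ CFU/mL. Cultured with compound dilutions for 16-20 h; compounds tested at 100, 50, 10 and 1 µg/mL. MIC taken as the concentration giving 100% inhibition of bacterial growth.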

[2] = system: Vero; test: Toxicity against Vero cells after 3 days by MTT test; type: cell-based; settings: chlorocebus sabaeus, 72 h
Method in brief: (§2)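 MTT viability assay. Vero or HFF cells seeded at 2.5 × 10⁵ cells/well and left to attach 6-8 h. Exposed to compound at 100, 50, 25, 12.5, 6.3 and 1.5 µg/mL for 3 days at 37 °C, with a DMSO control. MTT added for 4 h, then solubilized overnight; absorbance read at 560-650 nm.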

[3] = system: Bacillus subtilis; test: Antibacterial activity against Bacillus subtilis ATCC 6633 after 16 to 20 hrs by broth microdilution method; type: functional; method in brief: as §1
[4] = system: Mycobacterium tuberculosis; test: Antimycobacterial activity against Mycobacterium tuberculosis H37Ra at 1ug/mL by microplate Alamar blue assay; type: functional
Method in brief: (§3)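 MABA with M. bovis BCG, M. tuberculosis H37Ra or M. avium ATCC 25291. DMSO stocks (10 mg/mL) diluted in 7H9GC; final inoculum 2.5 × 10⁵ CFU/mL. Incubated 6 days, then alamar blue plus Tween 80 added and read by fluorescence after about 24 h. […]. Tested in triplicate at 100, 50, 10 and 1 µg/mL; two experiments, mean reported.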

[5] = system: Staphylococcus aureus; test: Antibacterial activity against Staphylococcus aureus ATCC 25923 after 16 to 20 hrs by broth microdilution method; type: functional; method in brief: as §1
[6] = system: Proteus vulgaris; test: Antibacterial activity against Proteus vulgaris ATCC 49132 after 16 to 20 hrs by broth microdilution method; type: functional; method in brief: as §1
[7] = system: Mycobacterium tuberculosis; test: Antimycobacterial activity against Mycobacterium tuberculosis H37Ra at 10 ug/mL by microplate Alamar blue assay; type: functional; method in brief: as §3
[8] = system: Streptococcus pyogenes; test: Antibacterial activity Streptococcus pyogenes ATCC 19615 after 16 to 20 hrs by broth microdilution method; type: functional; method in brief: as §1
[9] = system: Klebsiella aerogenes; test: Antibacterial activity against Enterobacter aerogenes after 16 to 20 hrs by broth microdilution method; type: functional; settings: for MIC: Klebsiella aerogenes; method in brief: as §1
[10] = system: Escherichia coli; test: Antibacterial activity against Escherichia coli ATCC 25922 after 16 to 20 hrs by broth microdilution method; type: functional; settings: for MIC: Escherichia coli, ATCC 25922; method in brief: as §1
[11] = Toxicity against human foreskin fibroblast cells after 3 days by MTT test; type: cell-based; method in brief: as §2
[12] = system: Salmonella typhimurium; test: Antibacterial activity against Salmonella Typhimurium after 16 to 20 hrs by broth microdilution method; type: functional, Salmonella enterica subsp. enterica serovar Typhimurium; settings: for MIC: Salmonella enterica; method in brief: as §1
[13] = system: Mycobacterium tuberculosis; test: Antimycobacterial activity against Mycobacterium tuberculosis H37Ra at 50 ug/mL by microplate Alamar blue assay; type: functional; method in brief: as §3
[14] = system: Staphylococcus epidermidis; test: Antibacterial activity against Staphylococcus epidermidis ATCC 14990 after 16 to 20 hrs by broth microdilution method; type: functional; method in brief: as §1
[15] = system: Mycobacterium tuberculosis; test: Antimycobacterial activity against Mycobacterium tuberculosis H37Ra by microplate Alamar blue assay; type: functional
Method in brief: (§4)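 Same alamar blue microplate setup (7H9GC, 2.5 × 10⁵ CFU/mL, 6 days, then dye read after about 24 h), using 2-fold compound dilutions. MIC90 is the lowest concentration giving about 90% inhibition relative to bacteria-only wells after background subtraction. Visual MIC is the lowest concentration preventing the blue-to-pink change.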

[16] = system: Listeria monocytogenes; test: Antibacterial activity Listeria monocytogenes ATCC 15313 after 16 to 20 hrs by broth microdilution method; type: functional; method in brief: as §1
[17] = system: Mycobacterium tuberculosis; test: Antimycobacterial activity against Mycobacterium tuberculosis H37Ra at 100 ug/mL by microplate Alamar blue assay; type: functional; method in brief: as §3
[18] = system: Mycobacterium avium; test: Antimycobacterial activity against Mycobacterium avium ATCC 25291 at 50 ug/mL by microplate Alamar blue assay; type: functional; method in brief: as §3
[19] = system: Enterococcus faecalis; test: Antibacterial activity Enterococcus faecalis ATCC 29212 after 16 to 20 hrs by broth microdilution method; type: functional; method in brief: as §1
[20] = system: Mycobacterium avium; test: Antimycobacterial activity against Mycobacterium avium ATCC 25291 at 100 ug/mL by microplate Alamar blue assay; type: functional; method in brief: as §3
[21] = system: Mycobacterium avium; test: Antimycobacterial activity against Mycobacterium avium ATCC 25291 by microplate Alamar blue assay; type: functional; method in brief: as §4
[22] = system: Pseudomonas aeruginosa; test: Antibacterial activity against Pseudomonas aeruginosa […] after 16 to 20 hrs by broth microdilution method; type: functional; settings: for MIC: Pseudomonas aeruginosa, ATCC 13048; method in brief: as §1
[23] = system: Mycobacterium avium; test: Antimycobacterial activity against Mycobacterium avium ATCC 25291 at 2 ug/mL by microplate Alamar blue assay; type: functional
[24] = system: Pseudomonas aeruginosa; test: Antibacterial activity against Pseudomonas aeruginosa […] at 1 ug/ml after 16 to 20 hrs by broth microdilution method; type: functional
[25] = system: Streptococcus pyogenes; test: Antibacterial activity Streptococcus pyogenes ATCC 19615 at 1 ug/ml after 16 to 20 hrs by broth microdilution method; type: functional
[26] = system: Escherichia coli; test: Antibacterial activity against Escherichia coli ATCC 25922 at 1 ug/ml after 16 to 20 hrs by broth microdilution method; type: functional
[27] = system: Staphylococcus aureus; test: Antibacterial activity against Staphylococcus aureus ATCC 25923 at 1 ug/ml after 16 to 20 hrs by broth microdilution method; type: functional
[28] = system: Bacillus subtilis; test: Antibacterial activity against Bacillus subtilis ATCC 6633 at 1 ug/ml after 16 to 20 hrs by broth microdilution method; type: functional
[29] = system: Listeria monocytogenes; test: Antibacterial activity Listeria monocytogenes ATCC 15313 at 1 ug/ml after 16 to 20 hrs by broth microdilution method; type: functional
[30] = system: Klebsiella aerogenes; test: Antibacterial activity against Enterobacter aerogenes at 1 ug/ml after 16 to 20 hrs by broth microdilution method; type: functional
[31] = system: Staphylococcus epidermidis; test: Antibacterial activity against Staphylococcus epidermidis ATCC 14990 at 1 ug/ml after 16 to 20 hrs by broth microdilution method; type: functional
[32] = system: Salmonella typhimurium; test: Antibacterial activity against Salmonella Typhimurium at 1 ug/ml after 16 to 20 hrs by broth microdilution method; type: functional, Salmonella enterica subsp. enterica serovar Typhimurium; settings: Salmonella enterica
[33] = system: Enterococcus faecalis; test: Antibacterial activity Enterococcus faecalis ATCC 29212 at 1 ug/ml after 16 to 20 hrs by broth microdilution method; type: functional
[34] = system: Streptococcus pneumoniae; test: Antibacterial activity Streptococcus pneumoniae ATCC 49619 at 1 ug/ml after 16 to 20 hrs by broth microdilution method; type: functional

| SMILES | Inhibition [1] [%] | Inhibition [5] [%] | MIC [6] [µg/mL] | Inhibition [8] [%] | MIC [9] [µg/mL] | MIC [10] [µg/mL] | MIC [12] [µg/mL] | Inhibition [14] [%] | MIC90 [15] [µg/mL] | Inhibition [16] [%] | Inhibition [19] [%] | MIC90 [21] [µg/mL] | MIC [22] [µg/mL] | inhibition at 2 µg/mL [23] [%] | inhibition at 1 µg/mL [25] [%] | Inhibition [3] [%] | inhibition at 1 µg/mL [28] [%] | inhibition at 1 µg/mL [29] [%] | Inhibition [12] [%] | inhibition at 1 µg/mL [31] [%] | also measured |
| --- | --- | --- | --- | --- | --- | --- | --- | --- | --- | --- | --- | --- | --- | --- | --- | --- | --- | --- | --- | --- | --- |
| CCCCCCCCCCCC#Cc1cn([C@@H]2O[C@H](CO)[C@@H](O)[C@H]2F)c(=O)[nH]c1=O | 100 | 100 | > 100 | 100 | > 100 | > 100 | > 100 | 100 | 1 (≈ 2.36 µM) | 100 | 100 | 50 (≈ 118 µM) | > 100 |  |  |  |  |  |  |  | MIC ([1]; Streptococcus pneumoniae, ATCC 49619): 100 µg/mL (≈ 236 µM); CC10 [2]: > 100 µg/mL; MIC ([3]; Bacillus subtilis, ATCC 6633): > 100 µg/mL; inhibition at 1 µg/mL [4]: 90%; MIC ([5]; Staphylococcus aureus, ATCC 25923): 100 µg/mL (≈ 236 µM); inhibition at 10 µg/mL [7]: 100%; MIC ([8]; Streptococcus pyogenes, ATCC 19615): 100 µg/mL (≈ 236 µM); CC50 at 72 h [11]: > 100 µg/mL; inhibition at 50 µg/mL [13]: 100%; MIC ([14]; Staphylococcus epidermidis, ATCC 14990): 100 µg/mL (≈ 236 µM); MIC ([16]; Listeria monocytogenes, ATCC 15313): 100 µg/mL (≈ 236 µM); inhibition at 100 µg/mL [17]: 100%; inhibition at 50 µg/mL [18]: 50%; MIC ([19]; Enterococcus faecalis, ATCC 29212): 100 µg/mL (≈ 236 µM); inhibition at 100 µg/mL [20]: 100% |
| CC[C@H]1OC(=O)[C@H](C)[C@@H](O[C@H]2C[C@@](C)(OC)[C@@H](O)[C@H](C)O2)[C@H](C)[C@@H](O[C@@H]2O[C@H](C)C[C@H](N(C)C)[C@H]2O)[C@](C)(OC)C[C@@H](C)C(=O)[C@H](C)[C@@H](O)[C@]1(C)O [CLARITHROMYCIN] |  |  |  |  |  |  |  |  |  |  |  | 2 (≈ 2.67 µM) |  | 95 |  |  |  |  |  |  |  |
| CO[C@H]1/C=C/O[C@@]2(C)Oc3c(C)c(O)c4c(O)c(c(/C=N/N5CCN(C)CC5)c(O)c4c3C2=O)NC(=O)/C(C)=C\C=C\[C@H](C)[C@H](O)[C@@H](C)[C@@H](O)[C@@H](C)[C@H](OC(C)=O)[C@@H]1C [RIFAMPIN] |  | 100 | > 100 | 100 | > 100 | 100 (≈ 122 µM) | > 100 | 100 | 0.5 (≈ 0.608 µM) | 100 |  | 2 (≈ 2.43 µM) | > 100 | 90 | 100 | 100 | 100 | 100 | 100 | 100 | inhibition at 1 µg/mL [24]: 100%; inhibition at 1 µg/mL [26]: 100%; inhibition at 1 µg/mL [27]: 100%; Inhibition [9]: 100%; Inhibition [10]: 100%; inhibition at 1 µg/mL [30]: 100%; Inhibition [22]: 100%; inhibition at 1 µg/mL [32]: 100% |
| CN[C@H](CC(C)C)C(=O)N[C@H]1C(=O)N[C@@H](CC(N)=O)C(=O)N[C@H]2C(=O)N[C@H]3C(=O)N[C@H](C(=O)N[C@H](C(=O)O)c4cc(O)cc(O)c4-c4cc3ccc4O)[C@H](O)c3ccc(c(Cl)c3)Oc3cc2cc(c3O[C@@H]2O[C@H](CO)[C@@H](O)[C@H](O)[C@H]2O[C@H]2C[C@](C)(N)[C@H](O)[C@H](C)O2)Oc2ccc(cc2Cl)[C@H]1O [VANCOMYCIN] | 100 |  | > 100 | 100 | > 100 | > 100 |  | 50 |  | 100 | 100 |  | > 100 |  | 100 | 50 | 50 | 100 | 50 | 50 | inhibition at 1 µg/mL [33]: 100%; inhibition at 1 µg/mL [34]: 100%; inhibition at 1 µg/mL [32]: 50% |
